A selection: hits, their analogues and other compounds. The true share with any hit is near 0.79%.
mIAP activ: mouse IAP activation. AID 2805. 0.24% of 330,000 active. muIAP, CDP-Star luminescence, 30 min; hits give high values; 1 = vehicle-only enzyme signal, 0 = enzyme-free wells. activation factor at 10 µM;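 active = activation factor of at least 2 at 20 µM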
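Assay system: mouse IAP enzyme; Reagent: CDP-Star chemiluminescent phosphatase substrate; Compound: DMSO-dissolved test compounds; Incubation: 30 min, room temperature; Technique: luminescence from enzymatic CDP-Star hydrolysis; Controls: DMSO-only wells and no-enzyme negative control.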
hIAP inh: human IAP inhibition. P09923. purified IAP, CDP-Star luminescence, 30 min. inhibition, % at 10 µM. 0.12% of 330,000 active. AID 2544;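 active = inhibition reaching a set limit with compound at 10 µM in the primary screen, cut at about 35% in these data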
Target sequence (P09923 whole entry, looked up): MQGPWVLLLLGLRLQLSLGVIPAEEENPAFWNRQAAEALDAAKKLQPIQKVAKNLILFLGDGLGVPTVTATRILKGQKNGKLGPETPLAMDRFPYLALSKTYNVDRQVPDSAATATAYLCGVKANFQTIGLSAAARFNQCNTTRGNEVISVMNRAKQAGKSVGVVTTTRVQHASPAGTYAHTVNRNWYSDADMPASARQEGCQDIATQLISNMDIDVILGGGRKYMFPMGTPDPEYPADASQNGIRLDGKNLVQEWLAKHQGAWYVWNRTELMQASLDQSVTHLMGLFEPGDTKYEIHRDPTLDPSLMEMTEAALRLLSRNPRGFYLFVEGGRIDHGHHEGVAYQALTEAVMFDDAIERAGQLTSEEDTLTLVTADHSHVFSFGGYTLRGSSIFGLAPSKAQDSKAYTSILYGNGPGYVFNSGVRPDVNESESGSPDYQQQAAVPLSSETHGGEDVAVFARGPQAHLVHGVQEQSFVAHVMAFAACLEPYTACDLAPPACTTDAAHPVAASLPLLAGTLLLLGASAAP
bIAP activator: intestinal alkaline phosphatase (bovine) activation; purified bovine IAP, CDP-star luminescence, 30 min; hits give high values; fold of DMSO-control signal, blank-subtracted; activation factor at 20 µM; 0.17% of 200,000 active; AID 1016;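 active = activation factor of 2 or more at 20 µM, a signal rise over negative controls twice the positive control's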
mIAP inh: blocks mouse intestinal alkaline phosphatase | inhibition, % at 10 µM | purified mouse IAP, CDP-Star luminescence, 30 min | 0.2% of 330,000 active;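 active = inhibition of at least 40% at 10 µM in the primary screen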
bIAP inh: intestinal alkaline phosphatase (bovine) inhibition | purified bovine IAP, CDP-star luminescence, 30 min | inhibition, % at 20 µM | 190,000 tested, under 10 active | AID 1019;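 active = over 50% inhibition of intestinal alkaline phosphatase at 20 µM in the single-dose screen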
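test system = bovine IAP enzyme | medium = DEA buffer 100 mM, pH 9.8, with MgCl2 1.0 mM, ZnCl2 0.02 mM | detection = luminescence | dosing = single compound dose of 20 µM, 2% DMSO final | incubation = 30 min reaction at room temperature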
hIAP act: increases human intestinal alkaline phosphatase activity; purified human IAP, CDP-Star luminescence, 30 min; hits give high values; 1 = vehicle-only enzyme, 0 = enzyme-free background; activation factor at 10 µM; 0.16% of 330,000 active; AID 2524;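 active = activation factor of the enzyme at least 2-fold when tested at 20 µM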
Large screens that a line does not name were inactive.

FC(F)(F)c1ccc(NC(=S)NC2CCCCC2)cc1	mIAP activ 2.7
CN(C)c1ccc(NC(=O)Nc2cccc(Cl)c2)cc1	none
Cc1ccc(CN2CCC(n3nccc3NC(=O)c3ccccc3C)CC2)o1	none (no result: bIAP activator, bIAP inh)
CCCCN1C(=O)/C(=C/C=C2\Oc3ccccc3N2CC)SC1=S	none (no result: mIAP activ, hIAP inh, mIAP inh, hIAP act)
CCOC(=O)C1(CC2CCCCO2)CCN(C(=O)Nc2cccc(SC)c2)CC1 (stereo unspecified)	mIAP activ 2.4
CC1CCN(C(C(=O)Nc2ccc3c(c2)OCO3)c2ccccc2)CC1 (stereo unspecified)	bIAP activator 2.7
COc1ccc([C@H]2CC(=O)C=C(c3ccc(C(=O)O)cc3)C2)cc1OC	none (no result: bIAP activator, bIAP inh)
Cc1cc(OCC(=O)Nc2cccc(S(=O)(=O)N3CCCCC3)c2)ccc1Cl	mIAP activ 3.1 (no result: bIAP activator, bIAP inh)
CCCN1C2CCCC1CC(NC(=S)Nc1cccc(C)c1C)C2 (stereo unspecified)	none (no result: bIAP activator, bIAP inh)
CC(C)(C)c1ccc(COC(=O)Nc2ccc(F)cc2)cc1	none
COc1cc(/C=C/C(=O)O)ccc1OS(=O)(=O)c1c(C)cc(C)cc1C	none (no result: bIAP activator, bIAP inh)
COCCn1c(N/N=C(C)/C=C/c2ccccc2)nc2c1c(=O)[nH]c(=O)n2C	bIAP activator 2.8 (no result: mIAP activ, hIAP inh, mIAP inh, hIAP act)
Cc1ccc(C(=O)Cn2c(=N)n(N)c3ccccc32)cc1	none (no result: bIAP activator, bIAP inh)
COc1ccc(OC)c(NC(=S)NCc2ccccc2OC)c1	none
CCS(=O)(=O)c1ncc(Cl)c(C(=O)Nc2ccc(S(=O)(=O)N3CCC(C)CC3)cc2)n1	none (no result: bIAP activator, bIAP inh)
O=C(Nc1ccccc1)Nc1nc(-c2ccc(F)cc2)cs1	mIAP activ 2.5
S=C(NCc1cccnc1)Nc1cc(Cl)cc(Cl)c1	mIAP activ 2.1 (no result: bIAP activator, bIAP inh)
C/C(=N/Nc1ccc([N+](=O)[O-])cc1)c1c[nH]c2ccccc12	none (no result: bIAP activator, bIAP inh)
COc1ccc(C(C(=O)NC2CCCC2)N(Cc2ccc(F)cc2)C(=O)c2ccn[nH]2)cc1OC (stereo unspecified)	bIAP activator 2.1
CCOC(=O)c1ccc(NC(=S)NCCc2ccccc2F)cc1	mIAP activ 2.24
Cc1cccc(C)c1NC(=S)N1CC(C)OC(C)C1 (stereo unspecified)	none (no result: bIAP activator, bIAP inh)
COc1cc(C2CC(c3cccnc3)=NN2c2ccc(F)cc2)cc(OC)c1OC (stereo unspecified)	mIAP activ 2.23
Oc1ccc(-c2csc(-c3ccccc3)n2)cc1O	none
CCCc1ccc(C(C)NC(=S)NC2CCCCC2)cc1 (stereo unspecified)	mIAP activ 2.3 (no result: bIAP activator, bIAP inh)
O=C(O)CNC(=O)c1ccccc1F	none
O=C(N/N=C/C=C/c1ccccc1)c1n[nH]c2c1CCC2	hIAP act 2.1
CC(C)C1Cc2c(C#N)c(N)sc(=S)c2CO1 (stereo unspecified)	mIAP inh 40
Cc1c(NC(=O)CSc2ccccc2Cl)c(=O)n(-c2ccccc2)n1C	none
Cc1ccccc1NC(=O)CN1CCC(NC(=O)Nc2ccccc2)CC1	bIAP activator 2.3
O=C(Oc1ccccc1C(=O)N1CCOCC1)c1ccc(Br)cc1	bIAP activator 2.2
O=[N+]([O-])c1c(NCCCO)cc(SCc2ccco2)c2nonc12	mIAP inh 54
COc1cc2c(cc1OC)CN(C(=O)C1CCCN1S(=O)(=O)c1ccc(C)cc1)CC2 (stereo unspecified)	none (no result: bIAP activator, bIAP inh)
O=C(Cc1cccc2ccccc12)N/N=C/c1ccc(OC(=O)/C=C/c2ccco2)cc1	mIAP inh 63
COc1cc(CNCCc2c[nH]c3ccccc23)ccc1OCc1ccc(F)cc1	bIAP activator 2.9
CCCCNc1nc2ccccc2[nH]1	bIAP activator 3.1
COc1ccc(NC(=S)NNc2ccc(S(=O)(=O)Nc3ccccc3C(=O)O)cc2[N+](=O)[O-])cc1	none (no result: bIAP activator, bIAP inh)
Cc1c(Cl)cccc1NC(=O)NC1CCCCC1	none

High-throughput results: PubChem BioAssay, Sanford-Burnham Center for Chemical Genomics
